Source: ChEMBL document CHEMBL1124606, “Benzo- and pyrido-1,4-oxazepin-5-ones and -thiones: synthesis and structure-activity relationships of a new series of H1 antihistamines” (1989)

Assays:
Cavia porcellus [1] = assay: Histamine induced lethality, at 30-min pretreatment time when 30 mg/kg compound was administered intra peritoneally in guinea pigs; format: functional
[2] = target: Histamine H1 receptor (Cavia porcellus) (UniProt P31389); assay: Histamine induced lethality, at 30-min pretreatment time of 3 mg/kg i.p. in guinea pigs.; format: functional, organism-based; set-up: dose 3 mg/kg; conditions: at 3 mg/kg
Sequence of Histamine H1 receptor (Cavia porcellus) (P31389 whole entry): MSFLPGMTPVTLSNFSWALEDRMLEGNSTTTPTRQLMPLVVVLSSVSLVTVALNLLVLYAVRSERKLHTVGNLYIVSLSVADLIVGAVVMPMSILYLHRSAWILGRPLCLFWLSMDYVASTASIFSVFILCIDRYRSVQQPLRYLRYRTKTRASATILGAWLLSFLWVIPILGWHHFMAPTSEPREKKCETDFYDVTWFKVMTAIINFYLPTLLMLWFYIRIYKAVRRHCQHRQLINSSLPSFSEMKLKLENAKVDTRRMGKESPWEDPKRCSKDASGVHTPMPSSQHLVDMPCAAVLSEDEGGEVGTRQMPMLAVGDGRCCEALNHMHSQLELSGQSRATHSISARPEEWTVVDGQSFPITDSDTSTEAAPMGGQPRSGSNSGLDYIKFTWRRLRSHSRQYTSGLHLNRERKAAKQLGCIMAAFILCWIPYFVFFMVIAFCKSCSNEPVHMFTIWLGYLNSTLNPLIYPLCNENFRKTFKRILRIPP

Cavia porcellus [3] = assay: Histamine induced lethality, at 60-min pretreatment time when 30 mg/kg compound was administered perorally in guinea pigs; format: functional; conditions: route oral
Cavia porcellus [4] = assay: Histamine induced lethality, at 60-min pretreatment time when 3 mg/kg compound was administered perorally in guinea pigs; format: functional; conditions: route oral
Cavia porcellus [5] = assay: Histamine induced lethality, at 60-min pretreatment time when 0.3 mg/kg compound was administered perorally in guinea pigs; format: functional; conditions: route oral
Cavia porcellus [6] = species on record: Cavia porcellus; assay: Effective dose that protects guinea pigs against histamine induced lethality, at 1 hour pretreatment time; format: functional
Outline: (§1)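 Survival at 24 h after challenge was scored as protection. Groups of 5–10 animals per treatment; ED50 was calculated by the Litchfield–Wilcoxon method or by computer probit analysis.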

Cavia porcellus [7] = assay: Histamine induced lethality, at 60-min pretreatment time when 1 mg/kg compound was administered perorally in guinea pigs; format: functional; conditions: route oral
[8] = target: Histamine H1 receptor (Cavia porcellus) (UniProt P31389); assay: Histamine induced lethality, at 60-min pretreatment time of 0.1 mg/kg p.o. in guinea pigs.; format: functional, organism-based; set-up: dose 0.1 mg/kg; conditions: at 0.1 mg/kg
Cavia porcellus [9] = species on record: Cavia porcellus; assay: Effective dose that protects guinea pigs against histamine induced lethality at 6 hours pretreatment time; format: functional; outline: as §1

| SMILES | survival at 30 mg/kg (Cavia porcellus [1]) | survival at 3 mg/kg (Cavia porcellus [4]) | survival at 0.3 mg/kg (Cavia porcellus [5]) | survival at 1 mg/kg (Cavia porcellus [7]) | further results |
| --- | --- | --- | --- | --- | --- |
| CN(C)CC1CN(C)C(=S)c2cccnc2O1 (stereo not given) | 0% |  |  |  |  |
| CN(C)CCCC1CN(C)C(=S)c2cccnc2O1 (stereo not given) | 100% |  |  |  | Survival [2]: 33% |
| CN1CC(CCN)Oc2ncccc2C1=S (stereo not given) |  |  |  |  | survival at 30 mg/kg (Cavia porcellus [3]): 0% |
| CN(C)CCC1(C)CN(C)C(=O)c2cccnc2O1 (stereo not given) |  | 67% | 67% |  | ED50 (Cavia porcellus [6]): 0.45 mg/kg |
| CN1CC(CCCN)Oc2ncccc2C1=S (stereo not given) | 67% |  |  |  |  |
| CNCCC1CN(C)C(=S)c2cc(Cl)cnc2O1 (stereo not given) |  | 100% | 0% |  |  |
| CC(=O)Nc1ccc2c(c1)C(=S)N(C)CC(CCN(C)C)O2 (stereo not given) |  | 100% | 0% |  |  |
| CN1CC(CCN2CC=CC2)Oc2ncccc2C1=S (stereo not given) |  | 100% |  | 0% |  |
| CN(C)CCC1CN(C)C(=S)c2cc([N+](=O)[O-])ccc2O1 (stereo not given) |  | 67% | 33% |  |  |
| CN1CC(CCN2CCC2)Oc2ccc(C(F)(F)F)cc2C1=S (stereo not given) |  | 33% |  |  | survival at 30 mg/kg (Cavia porcellus [3]): 100% |
| CN(C)CCC1CN=C(S)c2cccnc2O1 (stereo not given) |  | 100% | 0% | 33% |  |
| CN1CC(CCN2CCCC2)Oc2ncc(Cl)cc2C1=S (stereo not given) |  |  | 100% |  | ED50 (Cavia porcellus [6]): 0.12 mg/kg; Survival [8]: 40% |
| CCN(CC)CCC1CN(C)C(=S)c2cc(Cl)cnc2O1 (stereo not given) |  | 100% | 20% |  | ED50 (Cavia porcellus [6]): 0.39 mg/kg |
| CN1CC(CCn2cccn2)Oc2ncccc2C1=S (stereo not given) | 33% |  |  |  |  |
| CN(CCC1CN(C)C(=S)c2cc(Br)cnc2O1)Cc1ccccc1 (stereo not given) |  | 100% |  | 0% |  |
| CN(C)CCC1CN(C)C(=O)c2ccccc2O1 (stereo not given) | 62% |  |  |  |  |
| CN(C)CCC1CN(C)C(=S)c2cc(-c3ccccc3)cnc2O1 (stereo not given) |  | 100% | 0% | 100% |  |
| CN(C)CCC1(C)CN(C)C(=S)c2cccnc2O1 (stereo not given) |  |  | 67% | 100% | ED50 (Cavia porcellus [9]): 6 mg/kg; ED50 (Cavia porcellus [6]): 0.12 mg/kg; Survival [8]: 40% |
| CN(C)CCOc1ncccc1C(=S)N(C)C | 0% |  |  |  |  |
| CCN(CC)CCC1CN(C)C(=S)c2cccnc2O1 (stereo not given) |  | 67% |  | 33% |  |

| SMILES | survival at 30 mg/kg (Cavia porcellus [1]) | survival at 3 mg/kg (Cavia porcellus [4]) | survival at 0.3 mg/kg (Cavia porcellus [5]) | survival at 1 mg/kg (Cavia porcellus [7]) | further results |
| --- | --- | --- | --- | --- | --- |
| CN1CC(CCN2CCC2)Oc2ncccc2C1=S (stereo not given) |  |  |  |  | ED50 (Cavia porcellus [9]): 1 mg/kg; ED50 (Cavia porcellus [6]): 0.04 mg/kg; Survival [8]: 100% |
| Cc1ccc2c(n1)OC(CCN(C)C)CN(C)C2=S (stereo not given) |  |  | 100% |  | ED50 (Cavia porcellus [9]): > 2 mg/kg; ED50 (Cavia porcellus [6]): 0.06 mg/kg; Survival [8]: 80% |
| CN(C)CCC1CN(C)C(=O)c2cccnc2O1 (stereo not given) |  | 100% |  | 20% | ED50 (Cavia porcellus [6]): 1.05 mg/kg |
| CN(C)CCC1CN(C)C(=S)c2ccncc2O1 (stereo not given) |  |  | 0% | 100% |  |
| CC(CC1CN(C)C(=O)c2cccnc2O1)N(C)C (stereo not given) | 100% |  |  |  | Survival [2]: 0% |
| CN1CC(CCN2CCOCC2)Oc2ncccc2C1=S (stereo not given) | 100% |  |  |  | Survival [2]: 0% |
| CN1CC(CCN2CCC2)Oc2ncc(Br)cc2C1=S (stereo not given) |  | 100% |  | 60% | ED50 (Cavia porcellus [9]): 0.1 mg/kg; ED50 (Cavia porcellus [6]): 0.09 mg/kg; Survival [8]: 60% |
| CN1CC(CCNC2CCC2)Oc2ncccc2C1=S (stereo not given) | 0% |  |  |  |  |
| CN1CC(CCN2CCCC2)Oc2ncccc2C1=S (stereo not given) |  | 80% |  |  | survival at 30 mg/kg (Cavia porcellus [3]): 67% |
| CN1CC(CCCN)Oc2ncccc2C1=O (stereo not given) | 100% |  |  |  | Survival [2]: 0% |
| CN1CC(CCNC2CC2)Oc2ncccc2C1=S (stereo not given) | 0% |  |  |  |  |
| COc1ccc(CN(C)CCC2CN(C)C(=S)c3cccnc3O2)cc1 (stereo not given) |  | 67% |  | 0% |  |
| CCN(C)CCC1CN(C)C(=S)c2cccnc2O1 (stereo not given) |  | 60% |  | 0% | survival at 30 mg/kg (Cavia porcellus [3]): 100% |
| CCN1CC(CCN(C)C)N(C)c2ccccc2C1=O (stereo not given) | 0% |  |  |  |  |
| CCN1CC(CCN(C)C)Oc2ncccc2C1=S (stereo not given) |  | 100% |  | 33% |  |
| CN1CC(CCN2CCC2)Oc2ccc(Cl)cc2C1=S (stereo not given) |  |  | 100% |  | ED50 (Cavia porcellus [6]): 0.12 mg/kg; Survival [8]: 40% |
| COc1ccc2c(c1)C(=S)N(C)CC(CCN(C)C)O2 (stereo not given) |  | 0% |  |  | survival at 30 mg/kg (Cavia porcellus [3]): 100% |
| COc1ccc(CCN(C)CCC2CN(C)C(=S)c3cccnc3O2)cc1 (stereo not given) |  | 33% |  |  | survival at 30 mg/kg (Cavia porcellus [3]): 100% |
| CN(C)CCC1CN(C)C(=O)c2c(cncc2N(C)C)O1 (stereo not given) | 0% |  |  |  |  |
